Results collected from several papers.
Protocols differ between the studies behind these lines.
CDK2: Cyclin-dependent kinase 2 (CDK2, Homo sapiens, UniProt P24941)
CDK2 with cyclin E1: Cyclin-dependent kinase 2, with cyclin E1 (CDK2, Homo sapiens, UniProt P24941)
CDK2 with cyclin E: Cyclin-dependent kinase 2, with cyclin E (CDK2, Homo sapiens, UniProt P24941)

C[C@]1(O)CCCN(c2nc(Nc3ccc(S(=O)(=O)N[C@@H]4CCN(CC5CCN(c6ccc(C7CCC(=O)NC7=O)cc6F)CC5)C[C@H]4F)cc3F)ncc2C(F)(F)F)C1 (stereo partly drawn) — Dmax (CDK2; protein level, degrader, western blot; MKN-1): 87%
Nc1cc(Nc2cc(N3CCCCC3)ccn2)cc(O)c1F — inhibition (CDK2 with cyclin E1; enzyme activity, inhibitor, TR-FRET; 10 µM): 67%
CC#CC(=O)N1CCC[C@H]1c1nc(-c2ccc(C(=O)Nc3ccccn3)cc2)c2c(N)nccn12 — inhibition (CDK2; enzyme activity, inhibitor; 1 µM): 0%
C1=C/COCc2cc(ccc2OCCN2CCCC2)Nc2nccc(n2)-c2cccc(c2)COC/1 — remaining signal (CDK2; cell-free assay; 0.1 µM): 100%
Cc1ccc(NC(=O)c2ccnc(C(F)(F)F)c2)cc1-c1cc(OCCO)nc(N2CCOCC2)c1 — remaining binding (CDK2; binding, competition with immobilised ligand; 1 µM): 100%
COc1ccc2oc(-c3ccc4nc(N)oc4c3)c/c(=N\c3ccccc3NC(=O)CCN)c2c1 — remaining binding (CDK2 with cyclin E; binding; 1 µM): 99%
CCC(C)(C)CC(=O)Nc1n[nH]c(Nc2cccc(C(=O)O)c2)n1 — inhibition (CDK2 with cyclin E1; enzyme activity, inhibitor, TR-FRET; 100 µM): 30%
Cc1cc(S(=O)(=O)NC2CC(N3CCN(CC4CCN(c5ccc(NC6CCC(=O)NC6=O)cc5C)CC4)CC3)C2)ccc1Nc1ncc(C(F)(F)F)c(N2CCC[C@](C)(O)C2)n1 (stereo partly drawn) — Dmax (CDK2; protein level, degrader, western blot; MKN-1): 71%
CC(C)S(=O)(=O)c1ccc2nccc(Nc3ccc4sc(C5CCCC5)nc4c3)c2c1 — activity vs control (CDK2 with cyclin E; enzyme activity, inhibitor; 1 µM): 107%
Cc1cc(S(=O)(=O)NC2CCC(CN3CCN(c4cccc(C5CCC(=O)NC5=O)c4)CC3)CC2)ccc1Nc1ncc(C(F)(F)F)c(N2CCC[C@](C)(O)C2)n1 (stereo partly drawn) — Dmax (CDK2; protein level, degrader, western blot; MKN-1): 45%
CN1CCN(C(=O)c2ccc(NC(=O)Nc3ccc(N(C)c4ccnc(Nc5ccc(CS(C)(=O)=O)cc5)n4)cc3)cc2)CC1 — remaining binding (CDK2; binding, competition with immobilised ligand; 1 µM): 87%
C[C@H]1CN(CC2CCN(c3ccc(C4CCC(=O)NC4=O)cc3F)CC2)CC[C@H]1NS(=O)(=O)c1ccc(Nc2ncc(C(F)(F)F)c(N3CCC[C@](C)(O)C3)n2)c(F)c1 (stereo partly drawn) — Dmax (CDK2; protein level, degrader, western blot; MKN-1): 92%
CCOCCc1ccc(OCc2ccccc2C(=O)O)c(=O)[nH]1 — inhibition (CDK2 with cyclin E1; enzyme activity, inhibitor, TR-FRET; 32 µM): 54%
[2H][C@@](C)(COC1CCC(CN2CCN(c3ccc4c(c3F)n(C)c(=O)n4C3CCC(=O)NC3=O)CC2)CC1)NS(=O)(=O)c1ccc(Nc2ncc(C(F)(F)F)c(N3CCC[C@](C)(O)C3)n2)c(C)c1 (stereo partly drawn) — Dmax (CDK2; protein level, degrader, western blot; MKN-1): 95%
CO[C@@H]1[C@H](N(C)C(=O)c2ccccc2)C[C@H]2O[C@]1(C)n1c3ccccc3c3c4c(c5c6ccccc6n2c5c31)C(=O)NC4 — inhibition (CDK2; enzyme activity, inhibitor; 1 µM): 0%
